Active and inactive are the calls of the source. The rule behind the calls is not given here.
Legend:
Homo sapiens [1] = organism: Homo sapiens; experiment: (§1) Antiproliferative activity against human pancreatic stellate cells at 5 uM after 24 to 48 hrs by AlamarBlue assay; assay type: functional
Method in brief: (§2)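 Transformed human PSC seeded at 3×10^3 cells/well in sextuplicate. Next day exposed to compound at the stated single concentration in 1% FBS medium for 24–48 h. Viability read by AlamarBlue fluorescence (ex/em 544/590 nm). Values are the mean of at least three independent experiments.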

Homo sapiens [2] = organism: Homo sapiens; experiment: (§3) Antiproliferative activity against human pancreatic stellate cells at 10 uM after 24 to 48 hrs by AlamarBlue assay; assay type: functional; method in brief: as §2
[3] = (§4) Antiproliferative activity against human pancreatic stellate cells at 20 uM after 24 to 48 hrs by AlamarBlue assay; assay type: functional; method in brief: as §2
Mus musculus [4] = experiment: Anti-fibrotic activity in C57BL/6 mouse caerulein-induced chronic pancreatitis model assessed as reduction of stromal fibrosis at 0.5 mg/kg, po administered qd for 6 days per week for 3 weeks using hematoxylin 7211 staining by immunohistochemistry analysis; assay type: functional, organism-based; parameters: dose 0.5 mg/kg
Mus musculus [5] = experiment: Anti-fibrotic activity in C57BL/6 mouse caerulein-induced chronic pancreatitis model assessed as reduction of tissue edema at 0.5 mg/kg, po administered qd for 6 days per week for 3 weeks using hematoxylin 7211 staining by immunohistochemistry analysis; assay type: functional, organism-based; parameters: dose 0.5 mg/kg
Mus musculus [6] = experiment: Anti-fibrotic activity in C57BL/6 mouse caerulein-induced chronic pancreatitis model assessed as reduction of acinar cell damage at 0.5 mg/kg, po administered qd for 6 days per week for 3 weeks using hematoxylin 7211 staining by immunohistochemistry analysis; assay type: functional, organism-based; parameters: dose 0.5 mg/kg
Mus musculus [7] = experiment: Anti-fibrotic activity in C57BL/6 mouse caerulein-induced chronic pancreatitis model assessed as reduction of fibrosis at 0.5 mg/kg, po administered qd for 6 days per week for 3 weeks using hematoxylin 7211 staining by image analysis; assay type: functional, organism-based; parameters: dose 0.5 mg/kg
Method in brief: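 C57BL/6 mice given cerulein 50 μg/kg i.p. hourly for 5 h, 3 d/week for 4 weeks; PBS controls. From week 2, oral gavage at 0.5 mg/kg/d, 6 d/week for 3 weeks, in 0.5% methylcellulose + 0.025% Tween 20. Formalin-fixed paraffin sections (5 μm) stained by IHC for fibronectin with hematoxylin counterstain; percent area of stain quantified by image analysis. n = 10–11 per group.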

[8] = as §1; assay type: functional; method in brief: as §2
[9] = as §3; assay type: functional; method in brief: as §2
[10] = Antiproliferative activity against human pancreatic stellate cells after 24 hrs by AlamarBlue assay; assay type: functional
Method in brief: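 Immortalized human PSC (SV40 large T plus telomerase, DMEM/10% FBS) seeded at 3×10^3 cells/well in sextuplicate. Next day switched to 1% FBS with a range of compound concentrations for 24 h. AlamarBlue fluorescence read at 544/590 nm. IC50 taken by nonlinear regression of fluorescence versus log concentration, as mean ± SEM of at least three independent experiments.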

[11] = Induction of apoptosis in human pancreatic stellate cells after 14 hrs by cell death detection ELISAPLUS assay; assay type: functional
Method in brief: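 Transformed human PSC (primary cells immortalised with SV40 large T antigen and telomerase; grown in DMEM, 10% FBS, 37 °C) plated at 8×10^3 per well in triplicate; next day switched to 1% FBS with compound at various doses for 14 h. Cytoplasmic nucleosomes detected by sandwich ELISA, absorbance at 405 nm. EC50 by nonlinear regression against log concentration; at least three independent experiments.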

Homo sapiens [12] = organism: Homo sapiens; experiment: as §4; assay type: functional; method in brief: as §2

SMILES | inhibition at 20 µM [3] [%] | inhibition at 5 µM [8] [%] | inhibition at 10 µM [9] [%] | other results
COc1cc(OC)c2c(=O)cc(-c3ccc(OCCBr)cc3)oc2c1 | 20 | – | – | inhibition (Homo sapiens [1]): inactive; inhibition (Homo sapiens [2]): inactive
COc1cc(OC)c2c(=O)cc(-c3ccc(OCC(O)CN4CCCCC4)cc3)oc2c1 (centres undefined) | 95 | 34 | 65 | Activity (Mus musculus [4]): Active; Activity (Mus musculus [5]): Active; Activity (Mus musculus [6]): Active; Activity (Mus musculus [7]): Active; IC50 [10]: 8 µM; EC50 [11]: 35.2 µM
COc1cc(OC)c2c(=O)cc(-c3ccc(OC4CCN(C)CC4)cc3)oc2c1 | – | 28 | 49 | –
COc1cc(OC)c2c(=O)cc(-c3ccc(OCCN4CCCC4=O)cc3)oc2c1 | 33 | 7 | 14 | –
CCN(CC)CCOc1ccc(-c2cc(=O)c3c(OC)cc(OC)cc3o2)cc1 | 72 | 33 | 60 | –
COc1cc(OC)c2c(=O)cc(-c3ccc(O)cc3)oc2c1 | – | – | – | inhibition (Homo sapiens [1]): inactive; inhibition (Homo sapiens [2]): inactive; inhibition (Homo sapiens [12]): inactive
COc1cc(O)c2c(=O)cc(-c3ccc(OCCN4CCCC4)cc3)oc2c1 | 99 | – | 39 | inhibition (Homo sapiens [1]): inactive
COc1cc(OC)c2c(=O)cc(-c3ccc(OC4CCNCC4)cc3)oc2c1 | – | – | 21 | inhibition (Homo sapiens [1]): inactive
COc1cc(OC)c2c(=O)cc(-c3ccc(OCCN4CCCC4)cc3)oc2c1 | 98 | 48 | 66 | –
COc1cc(OC)c2c(=O)cc(-c3ccc(OCCN4CCN(C)CC4)cc3)oc2c1 | 67 | 22 | 42 | –
COc1cc(OC)c2c(=O)cc(-c3ccc(OCCF)cc3)oc2c1 | 21 | – | – | inhibition (Homo sapiens [1]): inactive; inhibition (Homo sapiens [2]): inactive
COc1cc(OC)c2c(=O)cc(-c3ccc(OCC4CO4)cc3)oc2c1 (centres undefined) | 93 | 69 | 89 | Activity (Mus musculus [4]): Active; Activity (Mus musculus [5]): Active; Activity (Mus musculus [6]): Active; Activity (Mus musculus [7]): Active; IC50 [10]: 2.5 µM; EC50 [11]: 9.6 µM
COc1cc(OC)c2c(=O)cc(-c3ccc(OCCN4CCCCC4)cc3)oc2c1 | 97 | 45 | 64 | –
COc1cc(OC)c2c(=O)cc(-c3ccc(OCC(O)CN4CCCC4)cc3)oc2c1 (centres undefined) | 57 | 21 | 37 | –
COc1cc(OC)c2c(=O)cc(-c3ccc(OCCN(C)C)cc3)oc2c1 | 65 | 19 | 51 | –
COc1cc(OC)c2c(=O)cc(-c3ccc(OCCCN(C)C)cc3)oc2c1 | 86 | 36 | 59 | –
COc1cc(OC)c2c(=O)cc(-c3ccc(OCCN)cc3)oc2c1 | 70 | 6 | 35 | –
COc1cc(OC)c2c(=O)cc(-c3ccc(OCC(O)CO)cc3)oc2c1 (centres undefined) | 16 | – | 11 | inhibition (Homo sapiens [1]): inactive
O=c1cc(-c2ccc(OCCN3CCCC3)cc2)oc2cc(O)cc(O)c12 | 90 | 2 | 71 | –
COc1cc(OC)c2c(=O)cc(-c3ccc(OCC(O)CN(C)C)cc3)oc2c1 (centres undefined) | 71 | 42 | 60 | –
COc1cc(OC)c2c(=O)cc(-c3ccc(NCCN(C)C)cc3)oc2c1 | 84 | 30 | 60 | –
COc1cc(OC)c2c(=O)cc(-c3ccc(NCCN4CCCC4)cc3)oc2c1 | 80 | 21 | 51 | –
COc1cc(OC)c2c(=O)cc(-c3ccc(Br)cc3)oc2c1 | 22 | 12 | 10 | –
COc1cc(OC)c2c(=O)cc(-c3ccc(OCCN4CCOCC4)cc3)oc2c1 | – | – | – | inhibition (Homo sapiens [1]): inactive; inhibition (Homo sapiens [2]): inactive; inhibition (Homo sapiens [12]): inactive
O=c1cc(-c2ccc(O)cc2)oc2cc(O)cc(O)c12 [APIGENIN] | 64 | 11 | 34 | Activity (Mus musculus [4]): Active; Activity (Mus musculus [5]): Active; Activity (Mus musculus [6]): Active; Activity (Mus musculus [7]): Active; IC50 [10]: 18.6 µM; EC50 [11]: 24.5 µM
COc1cc(OC)c2c(=O)cc(-c3ccc(-c4ccc(F)nc4)cc3)oc2c1 | 19 | – | 6 | inhibition (Homo sapiens [1]): inactive
COc1cc(OC)c2c(=O)cc(-c3ccc(OCCCN)cc3)oc2c1 | – | 22 | 39 | –
COC(=O)[C@@H]1CCCN1CCOc1ccc(-c2cc(=O)c3c(OC)cc(OC)cc3o2)cc1 | 67 | 22 | 37 | –
